ChEMBL document CHEMBL3351942, “Rexinoids isolated from Sophora tonkinensis with a gene expression profile distinct from the synthetic rexinoid bexarotene” (J Nat Prod, 2014)
The source made the active and inactive calls. The calls are words filed in the database; no cut-off is given here.

What was measured:
RAW264.7 [1] = experiment: Activation of RXR/LXR heterodimer in mouse RAW264.7 cells assessed as potentiation of T0901317-induced increase in ABCA1 mRNA level at 10 uM by quantitative RT-PCR analysis; type: cell-based
How it was run: (§1)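 RAW264.7 macrophages in DMEM/10% FBS, exposed 24 h with or without LXR agonist T0901317; ABCA1 mRNA by SYBR green qRT-PCR, β-actin-normalized, fold vs vehicle; means ± SD of three determinants, one of three independent experiments; one-way ANOVA, Bonferroni.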

[2] = target: T1, Retinoic acid receptor RXR-alpha (Homo sapiens, UniProt P19793); experiment: (§2) Agonist activity at human RXR-alpha expressed in HEK293 cells coexpressing with pCMX-beta-gal after 24 to 48 hrs by luciferase reporter gene assay; type: cell-based
T1 sequence (P19793 whole entry): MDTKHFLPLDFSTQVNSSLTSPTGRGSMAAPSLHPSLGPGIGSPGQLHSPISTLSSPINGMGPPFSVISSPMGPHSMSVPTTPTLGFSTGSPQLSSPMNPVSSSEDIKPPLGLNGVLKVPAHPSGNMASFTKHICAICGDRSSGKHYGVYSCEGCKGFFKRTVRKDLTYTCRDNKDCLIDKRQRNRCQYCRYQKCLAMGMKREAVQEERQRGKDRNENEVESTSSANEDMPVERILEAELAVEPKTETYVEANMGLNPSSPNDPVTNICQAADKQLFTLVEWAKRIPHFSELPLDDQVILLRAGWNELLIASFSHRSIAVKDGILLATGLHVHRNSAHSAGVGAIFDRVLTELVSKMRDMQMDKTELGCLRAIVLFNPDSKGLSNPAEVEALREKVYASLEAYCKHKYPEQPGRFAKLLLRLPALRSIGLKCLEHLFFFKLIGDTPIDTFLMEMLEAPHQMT
How it was run: (§3)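 HEK293 cells transfected by calcium phosphate with 60 ng pCMX-hRXR-α, 150 ng CRBPII-tk-Luc and 30 ng pCMX-β-gal plus carrier pUC18 (600 ng DNA per well). After 8 h the cells were washed and exposed to compound in medium with 10% FBS for 24−48 h. Luciferase was normalized to β-galactosidase. Triplicate or quadruplicate; representative of three independent experiments; EC50 from dose-response.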

[3] = target: T2, Retinoic acid receptor RXR-alpha (Homo sapiens) (UniProt P19793); experiment: as §2; type: cell-based; how it was run: as §3
T2 sequence (whole entry): T1 sequence (P19793 whole entry)

RAW264.7 [4] = experiment: Activation of RXR/LXR heterodimer in mouse RAW264.7 cells assessed as increase in ABCA1 mRNA level at 10 uM by quantitative RT-PCR analysis; type: cell-based; how it was run: as §1
[5] = target: T3, Retinoic acid receptor RXR-beta (Homo sapiens) (UniProt P28702); experiment: Binding affinity to RXRbeta (unknown origin) by receptor-SRC1 cofactor complex formation assay
T3 sequence (whole entry): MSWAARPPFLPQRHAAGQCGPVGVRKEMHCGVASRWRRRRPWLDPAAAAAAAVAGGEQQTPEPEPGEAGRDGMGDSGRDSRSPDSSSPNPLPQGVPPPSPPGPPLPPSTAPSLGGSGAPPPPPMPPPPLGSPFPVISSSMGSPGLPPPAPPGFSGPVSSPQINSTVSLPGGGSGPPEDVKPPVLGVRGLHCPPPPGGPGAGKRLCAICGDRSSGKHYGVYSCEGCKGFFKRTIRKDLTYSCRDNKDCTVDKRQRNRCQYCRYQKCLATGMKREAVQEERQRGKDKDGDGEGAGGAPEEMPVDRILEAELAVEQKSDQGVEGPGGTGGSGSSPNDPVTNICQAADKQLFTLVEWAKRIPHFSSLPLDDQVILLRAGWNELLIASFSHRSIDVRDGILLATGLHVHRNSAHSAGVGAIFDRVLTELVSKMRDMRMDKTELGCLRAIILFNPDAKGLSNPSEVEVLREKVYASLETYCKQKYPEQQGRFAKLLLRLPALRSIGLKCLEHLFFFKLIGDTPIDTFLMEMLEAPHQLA
How it was run: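 Ligand-dependent binding of RXR isotype to coactivator SRC-1 in an NR cofactor kit, detected with HRP-conjugated anti-RXR antibody at OD450. The full agonist CD3254 defined 100% and vehicle 0%. Efficacy was taken as maximum B/Bmax% and potency as EC50.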

[6] = Activation of LXR in mouse C2C12 cells assessed as induction of SREBP1 mRNA expression at 10 uM after 24 hrs by quantitative RT-PCR analysis; type: cell-based
RAW264.7 [7] = experiment: Activation of RXR/LXR heterodimer in mouse RAW264.7 cells assessed as increase in ABCA1 protein level at 10 uM after 24 hrs by Western blotting analysis; type: cell-based
[8] = Activation of LXR in mouse C2C12 cells assessed as induction of LPL mRNA expression at 10 uM after 24 hrs in presence of T0901317 by quantitative RT-PCR analysis; type: cell-based
How it was run: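 C2C12 myoblasts grown in DMEM/10% FBS, differentiated at confluence in 2% horse serum, medium changed every other day for 5 days; myotubes treated 24 h with or without T0901317 (1 μM). Total RNA, DNase-treated, oligo(dT) RT from 0.5 μg, SYBR green qPCR; normalized to β-actin (delta-delta Ct), fold over vehicle; mean ± SD of four determinants, one of two experiments.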

EC50 [2]: 770 nM
Activity [3]: Dose-dependent effect
Activity [5]: inactive
SMILES: CC(C)=CCc1cc([C@@H]2CC(=O)c3ccc(O)c(CC=C(C)C)c3O2)cc2c1OC(C(C)(C)O)C2 (stereo partly drawn)
Activity (RAW264.7 [1]): Active
Activity (RAW264.7 [4]): Active
Activity [6]: Active
Activity (RAW264.7 [7]): Active
Activity [8]: Active
